Bioassay records from PubChem.
Shown are actives, neighbours in structure and some others; about 2.2% of the full set was active somewhere.
NR2F2 inh: NR2F2 (human) inhibition, primary screen | P24468 | HEK293T NGFI-A luciferase reporter, luminescence | inhibition, % at 8.6 µM | actives 0.7% (n = 370,000);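 active = inhibition above a per-plate cutoff, mean inhibition of test wells between control levels plus 3 SD, cut at about 38% in these data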;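 also: cells cotransfected with COUP-TFII expression vector driving the NGFI-A reporter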
SMARCA2 act: SMARCA2 function activation, primary screen; MG213 cells, MMTV-luciferase reporter, dexamethasone, overnight; activation, % at 9.1 µM; actives 1% (n = 370,000); AID 652017; in the data active = activation above about 7.8%
GalR3 antagonist: blocks the human galanin receptor 3. actives 0.44% (n = 360,000). inhibition, % at 3 µM. HEK293 GalR3-CNG cAMP membrane potential fluorescence; galR3 body fused to GalR1 C-terminus;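 active = inhibition above the screen-wide average plus 3 SD, cut at about 13% in these data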;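 also: forskolin and galanin both at EC90 stimulate the cells; cAMP rise reported by CNG channel membrane potential dye signal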
Target sequence (O60755 1-299 limits assumed): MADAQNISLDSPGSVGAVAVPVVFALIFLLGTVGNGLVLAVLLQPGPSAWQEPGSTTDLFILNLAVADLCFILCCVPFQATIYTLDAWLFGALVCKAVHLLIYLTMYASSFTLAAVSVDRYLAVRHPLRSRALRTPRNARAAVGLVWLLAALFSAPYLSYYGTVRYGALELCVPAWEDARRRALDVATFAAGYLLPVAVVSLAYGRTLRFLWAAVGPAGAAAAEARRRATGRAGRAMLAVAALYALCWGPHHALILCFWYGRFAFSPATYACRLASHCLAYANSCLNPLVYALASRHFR
NR2E3 ag-1: NR2E3 (human) agonism; Q9Y5X4; GST-NR2E3/biotin-RetCOR TR-FRET, 1536-well; inhibition of corepressor binding, % at 4.78 µM; actives 0.12% (n = 320,000); AID 2300;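 active = percent inhibition above the cutoff of mean plus 3 SD of all tested compounds, set per screening campaign, cut at about 20% in these data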
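Assay system: NR2E3–RetCOR corepressor complex. Quantity: 1.35 nM GST-NR2E3. Buffer or medium: pH 7.5 Tris-based buffer. Reagent: biotinylated RetCOR corepressor at 7 nM final. Schedule: 5 h at 4 °C. Detection: TR-FRET, emission read at 617 and 671 nm. Replicates: one well per compound, singlicate testing.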
NR2E3 ag-2: activates human NR2E3 receptor; actives 0.35% (n = 360,000); inhibition of corepressor binding, % at 3.98 µM; Q9Y5X4; CHO-S Gal4-NCOR/VP16-NR2E3 two-hybrid, luciferase;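 active = inhibition above the mean of all tested compounds plus 3 SD, cut at about 70% in these data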;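 also: higher means lower luciferase signal from less NR2E3 corepressor binding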
SMARCA2 conf: confirmation of SMARCA2 (BRM) function activators; shares compounds with SMARCA2 act; MG213 cells, MMTV-luciferase with dexamethasone, luminescence, overnight; MG213 cells expressing E1A, Rb sequestered; DMSO wells 0%, reference activator 100%; activation, % at 9.1 µM; actives 30% (n = 3,500); AID 652260;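 active = activation above its plate's cutoff, the mean activation of tested wells plus 3 SD, cut at about 7.9% in these data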
VP16 Luc act: GAL4-VP16 reporter activation counter-screen; HEK293 GAL4-VP16 pG5luc reporter, luciferase luminescence; scaled: DMSO wells 0%, SAHA wells 100%; AID 686939; activation, % at 9.1 µM; shares compounds with SMARCA2 act; actives 41% (n = 3,500);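 active = activation above the solvent-only control well mean plus 3 SD, averaged across control plates, cut at about 5.2% in these data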
Hits are given with their value; – = inactive; · = no result given.

SMILES	NR2F2 inh	SMARCA2 act	GalR3 antagonist	NR2E3 ag-1	NR2E3 ag-2	SMARCA2 conf	VP16 Luc act
CCOC(=O)[C@@]12CN(C(=O)OC(C)(C)C)CC=C1N(Cc1ccc(OC)cc1)C(=O)[C@H]2CC(=O)NCc1ccc(C)o1	–	–	·	·	·	·	·
Cc1ccc(-c2cc(-c3nnc4sc(COc5ccccc5)nn34)[nH]n2)cc1	–	–	·	·	·	·	·
CCSc1ccc(-c2ccc(C)cc2)nn1	–	12.8	–	·	–	13.9	9.5
COc1cc(NC(=O)C2CCCN(S(=O)(=O)c3ccc(Cl)s3)C2)cc(OC)c1 (stereo not drawn)	–	–	·	·	·	·	·
COCC(=O)N1CCC(Oc2cccc(C(=O)NCc3ccccn3)c2)CC1	–	–	–	–	–	·	·
Cc1ccc(-c2nnc(SCC(=O)NN=Cc3c[nH]c4ccccc34)n2-c2ccccc2)cc1	–	–	·	·	·	·	·
COCCN(CCOC)C(=O)[C@@H](Cc1ccccc1)NC(=O)[C@H]1O[C@@H](n2ccc(N)nc2=O)[C@H](O)[C@@H]1O	–	–	–	·	·	·	·
Cc1cc(NC(=O)CC2CCCC2)ccc1Br	–	11	–	–	–	–	8.6
COc1ccc(C2C(C(=O)Nc3ccc(Cl)cc3)CCC(=O)N2c2ccc(OC)cc2)cc1 (stereo not drawn)	–	–	·	·	·	·	·
CCOC(=O)/C=C1\CN(Cc2cc(OC)c(OC)c(OC)c2)S(=O)(=O)c2ccccc21	–	–	–	–	–	·	·
Cn1c2ccccc2c(=O)c2ccc(Cl)cc21	–	–	–	·	–	·	·
Cc1cc2cc(C#N)c(N3CCN(S(C)(=O)=O)CC3)nc2cc1C	–	9.1	–	–	–	–	–
O=C1CCC[C@H]2C[C@H](NCc3ccc(Cl)c(Cl)c3)CC[C@]23CCCN13	–	·	·	·	·	·	·
CCCCN(CC)CCNC(=S)Nc1ccc2nc(N3CCN(C)CC3)cc(C)c2c1	–	–	–	–	–	·	·
O=C(NC(=S)NCc1ccccc1)c1ccccc1F	–	–	–	–	–	·	·
COc1cc(/C=N/NC(=S)NC2CC3CCC2C3)ccc1O (stereo not drawn)	–	9.4	–	–	–	–	–
COc1ccccc1CN[C@@H]1CC[C@@]23CCCN2C(=O)CCC[C@H]3C1	–	·	·	·	·	·	·
O=C(Nc1cccc2ncccc12)c1ccc([N+](=O)[O-])o1	–	15	–	–	–	8.4	–
CC(=O)c1cc(-c2ccc3c(c2)OCO3)c(=O)n2c1CCC2	–	–	·	·	·	·	·
S=c1[nH]ccn1Cc1ccccc1	–	8.9	–	–	–	–	–
O=C(CCCc1ccccc1)Nc1cccc(C(=O)O)c1	–	8.2	–	–	–	9.1	14.2
COC(=O)c1cc(C(=O)Nc2nnc(CC(C)C)s2)cc([N+](=O)[O-])c1	–	11.6	–	–	–	–	–
CCOC(=O)c1sc(NC(=O)CCN2CCN(C)CC2)c(C(=O)OCC)c1C	–	8.4	–	–	–	–	–
N=c1n(CC(=O)c2ccc(Br)s2)c2ccccc2n1Cc1ccccc1	–	8.2	–	–	–	23	–
COc1ccccc1NC(=O)Nc1ccc(N2CCOCC2)cc1	–	8.8	–	–	–	8.1	5.6
SMILES	NR2F2 inh	SMARCA2 act	GalR3 antagonist	NR2E3 ag-1	NR2E3 ag-2	SMARCA2 conf	VP16 Luc act
COc1ccc(OC)c2nc(-c3ccc4c(c3)OCO4)ccc12	–	8.6	–	–	–	–	16.4
C/C(CC(=O)Nc1ccc(Cl)c(C(F)(F)F)c1)=N\NC(=O)c1cccc(O)c1	–	10	–	–	–	–	–
CC(NC(=O)COC(=O)c1ccc(N2CCCC2=O)cc1)c1ccc(F)cc1 (stereo not drawn)	–	9.4	–	·	–	–	–
Cc1ccc(CNC(=O)[C@@H](Cc2ccccc2)NC(=O)[C@H]2O[C@@H](n3ccc(N)nc3=O)[C@H](O)[C@@H]2O)o1	–	–	–	·	·	·	·
C=CCN1C(=O)[C@H](CC(=O)NCC23CC4CC(CC(C4)C2)C3)[C@@]2(C(=O)OC)CCCCC=C12	–	–	·	·	·	·	·
CCOC(=O)c1nn(-c2ccc3ccccc3c2)cc1O	–	8.2	–	–	–	–	5.6
CCOC(=O)CC[C@@H]1CC[C@]2(CCCN(C(=O)c3ccc4ccccc4n3)C2)O1	–	–	·	·	·	·	·
O=C1SC(Cc2ccccc2)C(=O)N1c1ccccc1 (stereo not drawn)	–	8.3	–	–	–	–	–
CC(C)=CC(=O)Nc1nnc(-c2ccccc2)s1	–	16	–	–	–	–	7.8
Cc1cccc(NC(=O)CCc2ccccc2)c1	–	9.2	–	–	–	–	–
Cc1cccc(Cn2cc(COC(=O)NCC(C)C)nn2)c1	–	–	·	·	·	·	·
CN1C/C(=C/c2ccncc2)C(=O)/C(=C/c2ccncc2)C1	–	–	–	–	–	·	·
COc1ccc(Nc2cc(Nc3ccccc3)ncn2)cc1	–	14.0	–	–	–	–	11.3
COc1cccc(OC)c1OCCCCc1c(C)n[nH]c1C	–	–	–	–	–	·	·
CSc1ccc(/C=N/NC(=O)c2cccc(O)c2)cc1	–	9.6	–	–	–	–	13.9
CC1=C2NC(N)=[N+](CC3CC3)C(Cc3ccccc3)[C@@H]2n2c(=O)n(-c3ccccc3)c(=O)n2C1 (stereo partly drawn)	–	–	·	·	·	·	·
O=C(OCc1cn(Cc2c(F)cccc2F)nn1)N1CCOCC1	–	–	·	·	·	·	·
COC(=O)[C@]12C[C@H](CC(=O)N3CCSCC3)C(=O)N(Cc3cccc4ccccc34)C1=C[C@H](COCc1ccccc1)O[C@@H]2C	–	–	·	·	·	·	·
COc1ccccc1NS(=O)(=O)c1cc(NC(=O)/C=C/c2cccs2)ccc1N1CCOCC1	–	17.7	–	–	–	9.2	–
COc1ccccc1NS(=O)(=O)c1cc(NC(=O)c2ccc(NC(C)=O)cc2)ccc1N1CCOCC1	–	17.5	–	·	–	16.2	–
O=[N+]([O-])c1cccc(COc2ccc(CO)cc2)c1	–	9.4	–	·	·	9.1	13
CC(=O)Oc1ccc(-c2cc3ccc(OC(C)=O)cc3oc2=O)cc1	–	–	–	–	–	·	·
COc1ccccc1-c1nc(-c2ccncc2)no1	–	10.2	–	–	–	9.8	10.9
O=C(CSc1nnc(-c2cccnc2)n1-c1ccccc1)c1ccccc1Cl	–	8.6	·	·	·	–	–
COC(=O)C[C@H]1CC[C@@H]2[C@@H](COc3ccc(NC(=O)c4ccccc4)cc3C(=O)N2C)O1	–	–	·	·	·	·	·
N#C/C(=C\c1cccs1)c1nc2ccccc2[nH]1	–	–	–	–	–	·	·
COC(=O)/C=C1\OCc2cc(C)ccc21	–	13	–	·	·	–	–
FC(F)(F)c1ccc(/C=N/NC(=S)NC2CCCCC2)cc1	–	–	–	–	–	·	·
O=C(N/N=C/C1CC2CCC1C2)c1ccc2c(c1)OCO2 (stereo not drawn)	–	8.2	–	–	–	–	–
